Measurements as given in ChEMBL document CHEMBL3352219, “Triterpenes from Alisma orientalis act as androgen receptor agonists, progesterone receptor antagonists, and glucocorticoid receptor antagonists” (Bioorg Med Chem Lett, 2014).
Activity calls are given as the source filed them. No cut-off for these calls is given here.

Key:
[1] = test system: HepG2; test: Cytotoxicity against human HepG2 cells; format: cell-based
[2] = biological target: T1, Progesterone receptor (Homo sapiens) (UniProt P06401); test: Antagonist activity at progesterone receptor (unknown origin) expressed in human HepG2 cells assessed as reduction in progesterone-induced response at 100 nM by MMTV promoter-driven luciferase reporter gene assay; format: cell-based
T1 sequence (whole entry): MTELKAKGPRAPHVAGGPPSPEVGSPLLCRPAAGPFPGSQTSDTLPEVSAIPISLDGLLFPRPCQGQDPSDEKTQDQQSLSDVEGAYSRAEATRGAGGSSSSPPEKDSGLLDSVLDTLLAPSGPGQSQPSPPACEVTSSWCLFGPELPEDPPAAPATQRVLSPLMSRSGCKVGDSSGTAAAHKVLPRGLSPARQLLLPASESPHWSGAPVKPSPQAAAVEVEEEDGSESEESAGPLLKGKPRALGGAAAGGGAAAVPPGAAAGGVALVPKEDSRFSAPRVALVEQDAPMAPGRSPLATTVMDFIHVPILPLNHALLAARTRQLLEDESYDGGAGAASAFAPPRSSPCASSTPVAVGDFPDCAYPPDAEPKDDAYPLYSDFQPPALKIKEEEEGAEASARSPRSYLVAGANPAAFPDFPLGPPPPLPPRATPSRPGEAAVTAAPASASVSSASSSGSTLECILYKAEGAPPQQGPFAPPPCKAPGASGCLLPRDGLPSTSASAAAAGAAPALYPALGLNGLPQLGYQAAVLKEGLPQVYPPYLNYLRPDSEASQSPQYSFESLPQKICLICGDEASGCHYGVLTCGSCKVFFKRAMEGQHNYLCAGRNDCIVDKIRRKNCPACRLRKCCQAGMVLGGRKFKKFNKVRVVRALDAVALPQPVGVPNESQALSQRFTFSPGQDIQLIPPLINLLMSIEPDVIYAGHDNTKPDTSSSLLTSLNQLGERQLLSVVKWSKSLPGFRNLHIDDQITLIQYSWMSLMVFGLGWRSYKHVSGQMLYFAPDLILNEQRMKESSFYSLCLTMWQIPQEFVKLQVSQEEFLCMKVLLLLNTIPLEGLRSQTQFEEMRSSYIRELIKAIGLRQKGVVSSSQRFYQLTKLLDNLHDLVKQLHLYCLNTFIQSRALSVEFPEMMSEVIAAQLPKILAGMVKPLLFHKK
Outline: (§1)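 Triplicate HepG2 wells in phenol red-free, charcoal-stripped serum medium. Cotransfected with 2 µg pCMV-PR, 6 µg pMMTV-luc and 1 µg β-gal plasmid. Compound added with 10 nM progesterone for 24 h. Lysate luminescence normalized to β-galactosidase and expressed relative to progesterone alone (=1).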

[3] = biological target: T1, Progesterone receptor (Homo sapiens); test: Antagonist activity at progesterone receptor (unknown origin) expressed in human HepG2 cells assessed as reduction in progesterone-induced response at 1 uM by MMTV promoter-driven luciferase reporter gene assay; format: cell-based; outline: as §1
[4] = biological target: T2, Glucocorticoid receptor (Homo sapiens) (UniProt P04150); test: Antagonist activity at glucocorticoid receptor (unknown origin) expressed in human HepG2 cells assessed as reduction in dexamethasone-induced response at 10 uM by MMTV promoter-driven luciferase reporter gene assay; format: cell-based; details: in the assay text read “GRE promoter-driven” for “MMTV promoter-driven”
T2 sequence (whole entry): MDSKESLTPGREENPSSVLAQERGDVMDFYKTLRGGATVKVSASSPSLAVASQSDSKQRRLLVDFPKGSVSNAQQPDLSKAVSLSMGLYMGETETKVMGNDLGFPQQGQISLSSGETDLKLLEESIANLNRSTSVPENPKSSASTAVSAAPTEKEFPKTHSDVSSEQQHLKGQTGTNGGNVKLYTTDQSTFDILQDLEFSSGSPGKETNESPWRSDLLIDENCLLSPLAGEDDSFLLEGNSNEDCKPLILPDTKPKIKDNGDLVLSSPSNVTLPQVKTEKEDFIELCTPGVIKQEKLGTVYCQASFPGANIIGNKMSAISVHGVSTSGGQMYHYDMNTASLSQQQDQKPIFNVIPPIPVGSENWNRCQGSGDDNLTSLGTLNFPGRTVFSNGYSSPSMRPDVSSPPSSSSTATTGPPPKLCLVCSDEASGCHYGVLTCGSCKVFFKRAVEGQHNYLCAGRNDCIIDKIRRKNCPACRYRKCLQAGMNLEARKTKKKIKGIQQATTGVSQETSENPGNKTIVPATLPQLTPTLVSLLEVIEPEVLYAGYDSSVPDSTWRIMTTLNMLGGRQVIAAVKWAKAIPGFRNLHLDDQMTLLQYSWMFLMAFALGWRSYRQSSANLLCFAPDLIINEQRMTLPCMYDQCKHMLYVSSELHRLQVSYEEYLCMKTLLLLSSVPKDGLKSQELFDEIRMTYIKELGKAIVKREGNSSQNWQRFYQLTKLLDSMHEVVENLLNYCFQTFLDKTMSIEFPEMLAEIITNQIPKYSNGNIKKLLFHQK
Outline: (§2)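 HepG2 in phenol red-free DMEM with charcoal-stripped FBS, triplicate wells. Transfected with 2 µg pCMV-GR, 6 µg pGRE-luc reporter and 1 µg β-gal control. Compound co-treated with 5 nM dexamethasone for 24 h. Luciferase/β-galactosidase ratio expressed relative to dexamethasone alone (=1).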

[5] = biological target: T1, Progesterone receptor (Homo sapiens); test: Antagonist activity at progesterone receptor (unknown origin) expressed in human HepG2 cells assessed as reduction in progesterone-induced response at 10 uM by MMTV promoter-driven luciferase reporter gene assay; format: cell-based; outline: as §1
[6] = biological target: T1, Progesterone receptor (Homo sapiens); test: Agonist activity at progesterone receptor (unknown origin) expressed in human HepG2 cells assessed as relative luciferase activity at 20 uM by MMTV promoter-driven luciferase reporter gene assay relative to progesterone; format: cell-based
[7] = biological target: T2, Glucocorticoid receptor (Homo sapiens); test: Agonist activity at glucocorticoid receptor (unknown origin) expressed in human HepG2 cells assessed as relative luciferase activity at 20 uM by GRE promoter-driven luciferase reporter gene assay relative to dexamethasone
[8] = biological target: T3, Androgen receptor (Homo sapiens) (UniProt P10275); test: Agonist activity at androgen receptor (unknown origin) expressed in human HepG2 cells assessed as relative luciferase activity at 1 uM by MMTV promoter-driven luciferase reporter gene assay relative to untreated vehicle control; format: cell-based
T3 sequence (whole entry): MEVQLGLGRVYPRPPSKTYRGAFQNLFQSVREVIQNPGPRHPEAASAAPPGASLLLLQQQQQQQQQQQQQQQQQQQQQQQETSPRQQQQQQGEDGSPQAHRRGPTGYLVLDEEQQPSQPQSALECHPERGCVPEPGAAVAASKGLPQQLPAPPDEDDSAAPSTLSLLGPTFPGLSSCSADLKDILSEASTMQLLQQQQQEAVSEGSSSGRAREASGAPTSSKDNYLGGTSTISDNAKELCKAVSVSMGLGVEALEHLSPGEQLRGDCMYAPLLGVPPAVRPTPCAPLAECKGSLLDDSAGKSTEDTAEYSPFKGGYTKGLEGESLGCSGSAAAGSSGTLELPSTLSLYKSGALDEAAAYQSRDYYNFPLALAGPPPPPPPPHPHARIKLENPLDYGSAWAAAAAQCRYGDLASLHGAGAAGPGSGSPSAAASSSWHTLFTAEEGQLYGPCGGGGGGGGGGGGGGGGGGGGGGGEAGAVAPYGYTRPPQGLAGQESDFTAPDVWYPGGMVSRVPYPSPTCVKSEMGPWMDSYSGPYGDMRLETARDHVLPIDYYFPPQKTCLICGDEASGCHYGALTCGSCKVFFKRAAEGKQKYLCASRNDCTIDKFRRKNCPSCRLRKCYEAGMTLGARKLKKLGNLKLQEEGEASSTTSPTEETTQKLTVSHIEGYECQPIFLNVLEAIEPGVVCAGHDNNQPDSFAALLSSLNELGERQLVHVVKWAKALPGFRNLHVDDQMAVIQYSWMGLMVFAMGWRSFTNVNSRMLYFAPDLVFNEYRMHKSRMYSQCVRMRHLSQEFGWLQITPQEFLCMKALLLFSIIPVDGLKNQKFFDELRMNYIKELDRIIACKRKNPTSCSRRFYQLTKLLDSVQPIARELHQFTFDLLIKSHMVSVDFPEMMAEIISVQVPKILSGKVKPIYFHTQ
Outline: (§3)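 HepG2 in phenol red-free DMEM with 10% charcoal-stripped FBS, plated in triplicate at 1 × 10^5 cells/well. After 24 h, transfected with 2 µg wild-type AR expression plasmid (pCMV-AR), 6 µg pMMTV-luc reporter and 1 µg β-galactosidase plasmid. Treated 24 h, then lysed. Luciferase normalized to β-gal and expressed relative to DMSO vehicle (=1).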

[9] = biological target: T2, Glucocorticoid receptor (Homo sapiens); test: Antagonist activity at glucocorticoid receptor (unknown origin) expressed in human HepG2 cells assessed as reduction in dexamethasone-induced response at 100 nM by MMTV promoter-driven luciferase reporter gene assay; format: cell-based; details: in the assay text read “GRE promoter-driven” for “MMTV promoter-driven”; outline: as §2
[10] = biological target: T2, Glucocorticoid receptor (Homo sapiens); test: Antagonist activity at glucocorticoid receptor (unknown origin) expressed in human HepG2 cells assessed as reduction in dexamethasone-induced response at 1 uM by MMTV promoter-driven luciferase reporter gene assay; format: cell-based; details: in the assay text read “GRE promoter-driven” for “MMTV promoter-driven”; outline: as §2
[11] = biological target: T3, Androgen receptor (Homo sapiens); test: Agonist activity at androgen receptor (unknown origin) expressed in human HepG2 cells assessed as relative luciferase activity at 100 nM by MMTV promoter-driven luciferase reporter gene assay relative to untreated vehicle control; format: cell-based; outline: as §3

For `C[C@H](C[C@H](O)[C@H]1OC1(C)C)C1=C2C[C@H](O)[C@H]3[C@@]4(C)CCC(=O)C(C)(C)[C@@H]4CC[C@]3(C)[C@@]2(C)CC1` [ALISOL B], the Activity [1] was “Toxic”.
In the case of `CC(=O)O[C@@H](C[C@@H](C)C1=C2[C@H](O)[C@H](O)[C@H]3[C@@]4(C)CCC(=O)C(C)(C)[C@@H]4CC[C@]3(C)[C@@]2(C)CC1=O)[C@H]1OC1(C)C`, the inhibition [2] is reported as “inactive”, the Activity (% of progesterone control) [3] is reported as 71% and the Activity (% of dexamethasone control) [4] is reported as 30%. For the same compound, the Activity [1] was “Non-toxic”, the Activity (% of progesterone control) [5] was 64% and the Activity [6] was “inactive”. For the same compound, the Activity [7] was “inactive”, the Activity [8] was “inactive” and the inhibition [9] was “inactive”. For the same compound, the Activity (% of dexamethasone control) [10] was 56% and the Activity [11] was “inactive”.
In the case of `CC(=O)O[C@@H](C[C@@H](C)C1=C2C[C@H](O)[C@H]3[C@@]4(C)CCC(=O)C(C)(C)[C@@H]4CC[C@]3(C)[C@@]2(C)CC1)[C@@H](O)C(C)(C)O`, the inhibition [2] is reported as “Active”, the Activity (% of progesterone control) [3] is reported as 82% and the Activity (% of dexamethasone control) [4] is reported as 39%. For the same compound, the Activity [1] was “Non-toxic”, the Activity (% of progesterone control) [5] was 66% and the Activity [6] was “inactive”. For the same compound, the Activity [7] was “inactive”, the Activity [8] was “inactive” and the inhibition [9] was “Active”. The Activity (% of dexamethasone control) [10] was 56% and the Activity [11] was “inactive”.
